Experimental data published in the RNAGym collection of RNA variant scans (doi:10.1038/s41586-018-0170-7).

B1: tRNA (parent)
chain: GUUCCGUUGGCGUAAUGGUAACGCGUCUCCCUCCUAAGGAGAAGACUGCGGGUUCGAGUCCCGUACGGAACG

Variants of: B1
Experiment: yeast fitness, log relative to wild type (ln ratio); higher = fitter; tRNA-Arg(CCU), competitive growth, 37 C, 1 M NaCl
In short: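 For each genotype, fitness is defined as the natural log of its generation number over the wild type's. The tRNA-Arg(CCU) variant library was on a HIS3 centromeric plasmid in BY4742 with the chromosomal gene removed, and pools were first grown 4 generations in SC-HIS at 30 °C and then ~6.5 generations (~26.5 h) in SC-HIS 1M NaCl at 37 °C. Generations were calculated from OD-scaled log2 output/input frequency, weighted by inverse variance across replicates, using counts from 125 bp paired-end Illumina sequencing.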

| Variant | yeast fitness (ln) |
| --- | --- |
| G1A G6U C27U A43C C66U A70U | -0.381 |
| G1A G6U C27U A69G A70G C71U | -0.376 |
| G1A G6U C27U C66U C71U | -0.389 |
| G1A G6U C27U A43C C66U C71U | -0.403 |
| G1A U2C C66U A70U | -0.0937 |
| G1A U2C C66U A70G | -0.297 |
| G1A U2C A70G C71U | -0.0141 |
| G1A G6U C27U A43C C46U C66A A69G A70G C71U | -0.359 |
| G1A U2C C27U C71U | -0.238 |
| G1A G6U C27U A69G C71U | -0.371 |
| G1A G6U C27U A43C C46U C66U A69G A70G C71U | -0.501 |
| G1A G6U C27U A43C C66A A69G A70G C71U | -0.417 |
| G1A G6U C66U A70U | -0.154 |
| G1A G6U C66U A70G | -0.199 |
| G1A G6U C27U A43C C46U C66U A70U C71U | -0.471 |
| G1A U2C | -0.00128 |
| G1A U2C C46U A69G C71U | -0.134 |
| G1A G6U C27U C46U C66A A69G A70G C71U | -0.58 |
| G1A U2C A70G | -0.0111 |
| G1A U2C A70U | -0.096 |
| G1A U2C A43C C46U A70U C71U | -0.0746 |

| Variant | yeast fitness (ln) |
| --- | --- |
| G1A U2C C66A A70G C71U | -0.208 |
| G1A U2C C27U A69G A70G C71U | -0.0512 |
| G1A U2C C27U C46U C66A A70U | 0.02 |
| G1A G6U C27U A43C C66U | -0.362 |
| G1A U2C A70U C71U | -0.0394 |
| G1A G6U C27U A69G A70U | -0.29 |
| G1A G6U C27U A69G A70G | -0.379 |
| G1A G6U C27U A43C C46U C66A A70U C71U | -0.325 |
| G1A U2C C27U A43C A70U C71U | -0.175 |
| G1A G6U C46U C66A A69G A70G C71U | -0.162 |
| G1A U2C A43C | -0.0267 |
| G1A U2C C27U A43C C46U C66A A70U | -0.106 |
| G1A U2C C27U A43C C46U C66A A70G | -0.102 |
| G1A G6U C27U A43C C46U C66U | -0.475 |
| G1A G6U C27U A43C C66U A69G A70U C71U | -0.435 |
| G1A U2C C27U C46U A69G A70G | -0.122 |
| G1A U2C C27U C46U A69G A70U | -0.0465 |
| G1A U2C C27U C66U A69G A70G | -0.313 |
| G1A G6U C46U C66A A70U C71U | -0.084 |
| G1A G6U C27U C71U | -0.251 |
| G1A U2C C27U A43C C66U A70G C71U | -0.197 |

| Variant | yeast fitness (ln) |
| --- | --- |
| G1A G6U C66U A69G A70G | -0.288 |
| G1A G6U C66U A69G A70U | -0.284 |
| G1A U2C A43C C46U A69G A70G | -0.0565 |
| G1A U2C A43C C46U A69G A70U | -0.0156 |
| G1A U2C C27U C46U C66A A69G A70G C71U | -0.294 |
| G1A G6U C27U C46U C66U C71U | -0.297 |
| G1A U2C A43C C46U C71U | -0.0678 |
| G1A G6U C46U C66U C71U | -0.057 |
| G1A G6U C66A A69G A70G C71U | -0.17 |
| G1A U2C C27U C46U C71U | -0.147 |
| G1A U2C A43C C46U | -0.00932 |
| G1A G6U C27U C46U A69G A70G | -0.307 |
| G1A G6U C27U C46U A69G A70U | -0.299 |
| G1A G6U C66A A70U C71U | -0.159 |
| G1A U2C A43C C46U A69G A70U C71U | -0.384 |
| G1A U2C C27U C46U A70G C71U | -0.0196 |
| G1A U2C C71U | -0.00448 |
| G1A U2C A43C C46U C66A A69G A70G C71U | -0.0434 |
| G1A U2C C66U A70G C71U | 0.00307 |
| G1A U2C A43C A70G C71U | -0.011 |
| G1A U2C C27U A43C C46U | -0.0167 |

| Variant | yeast fitness (ln) |
| --- | --- |
| G1A G6U C46U C66A A69G A70G | -0.158 |
| G1A G6U C46U C66A A69G A70U | -0.106 |
| G1A U2C C46U C66U | -0.00756 |
| G1A G6U C27U C46U C66A A69G C71U | -0.187 |
| G1A G6U C46U C71U | -0.183 |
| G1A G6U C27U C46U C66A A70U C71U | -0.415 |
| G1A U2C C27U C46U | -0.00588 |
| G1A U2C C27U C66A A70G C71U | -0.221 |
| G1A G6U C27U A43C C71U | -0.352 |
| G1A U2C C27U A43C A69G A70G | -0.275 |
| G1A U2C C27U A43C A69G A70U | -0.307 |
| G1A U2C A43C C66A A70U C71U | -0.285 |
| G1A U2C C27U C46U C66A A70G C71U | -0.262 |
| G1A U2C A43C C46U A70G | -0.00269 |
| G1A U2C A43C C46U A70U | -0.0817 |
| G1A U2C C27U C46U C66U | -0.144 |
| G1A U2C C27U C46U C66U A70U C71U | -0.147 |
| G1A U2C A43C C46U C66U A70U | -0.132 |
| G1A U2C A43C C46U C66U A70G | -0.0459 |
| G1A G6U C46U C66A A70U | -0.0534 |
